From PubChem BioAssay
In the library only some 1.3% were active in any assay of this set; here they are far more common.
Efflux pump inh – inhibitors of Candida efflux pumps in yeast, primary screen, S. cerevisiae, Nile Red, multiplex; S. cerevisiae Candida pump triplex; inhibition, % at 10 µM; 330,000 tested, 0.44% active; AID 485275, 2010;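 active = plate passing quality check with inhibition over a set limit, or well fluorescence over plate mean plus 4 SD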;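 also: Nile Red retained in pooled yeast measured as flow cytometry median fluorescence; higher means more Nile Red kept so more efflux inhibition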
TAG inh – inhibitors of triacylglycerol accumulation, primary screen, cell-based, uHTS, fluorescence, H9c2; H9c2 cells, Nile Red lipid (TAG) fluorescence; cells loaded with 200 µM oleic acid; 230,000 tested, 0.66% active; inhibition, % at 12.5 µM; AID 651582, 2012;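 active = pattern-corrected inhibition of lipid staining of at least 50% with the nuclear-stain viability signal not falling by more than 50%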
HGIII-sPLA2 inh – human group III sPLA2 inhibitors, primary screen, biochemical, QFRET, BODIPY PC-A2 liposome substrate. QFRET BODIPY PC-A2 liposome hydrolysis, fluorescence. inhibition, % at 12.2 µM. 370,000 tested, 0.56% active. Group 3 secretory phospholipase A2 (Homo sapiens), Q9NZ20;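 active = inhibition above mean plus 3 SD of compounds lying within the high and low control bounds, cut at about 19% in these data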
Target sequence (Q9NZ20 whole entry, looked up): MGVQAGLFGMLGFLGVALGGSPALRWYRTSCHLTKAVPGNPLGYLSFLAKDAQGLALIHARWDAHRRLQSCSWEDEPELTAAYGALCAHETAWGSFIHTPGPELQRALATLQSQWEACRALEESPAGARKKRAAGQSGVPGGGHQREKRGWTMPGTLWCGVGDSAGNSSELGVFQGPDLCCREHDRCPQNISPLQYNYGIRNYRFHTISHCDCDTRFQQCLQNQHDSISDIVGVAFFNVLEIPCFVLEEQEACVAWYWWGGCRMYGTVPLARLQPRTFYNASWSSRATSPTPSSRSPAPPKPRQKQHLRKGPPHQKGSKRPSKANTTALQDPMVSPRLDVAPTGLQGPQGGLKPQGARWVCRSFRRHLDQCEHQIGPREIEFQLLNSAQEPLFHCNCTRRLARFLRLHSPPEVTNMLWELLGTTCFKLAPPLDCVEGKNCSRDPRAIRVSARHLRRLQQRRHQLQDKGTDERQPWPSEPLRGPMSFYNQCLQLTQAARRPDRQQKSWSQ
MT1-MMP act inh – blockers of MT1-MMP proenzyme processing, primary screen, HT1080 RFP-PRO-GFP cells, GFP/RFP fluorescence | 360,000 tested, 0.061% active | Matrix metalloproteinase-14 (Homo sapiens), P50281 | GFP/RFP ratio change, % at 20 µM | AID 651647, 2012 | GFP/RFP ratio fluorescence, overnight; percent of plate control window, DMSO zero;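 active = GFP/RFP ratio change of at least 30% with cell ATP level not reduced by more than half and red fluorescence within 50% of control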
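Test system: HT1080 cells expressing an RFP-PRO-GFP fluorescent reporter construct / Compound dosing: single-point 20 µM compound, 1% DMSO / Schedule: cells overnight before dosing, compound overnight, 37 °C, 5% CO2 / Evaluation: GFP/RFP fluorescence ratio / Control set: DMSO and RFP-L50D-GFP cell wells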
Cmpd fluor yeast – counter-screen for efflux pump inhibitors: compound fluorescence; fluorescence ratio to DMSO, % at 10 µM; S. cerevisiae AD/pABC3, flow cytometry; 1,700 tested, 4% active; AID 588517; shares compounds with Efflux pump inh;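 active = fluorescence ratio to DMSO above its plate's cutoff, the plate mean ratio plus 5 SD, cut at about 210% in these data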;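 also: unstained yeast with no Nile Red so the signal is compound autofluorescence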
CaMdr1 efflux inh – inhibitors of Candida albicans Mdr1 efflux, confirmation, flow cytometry, singleplex, Cherry Pick1 set; 1,700 tested, 1% active; shares compounds with Efflux pump inh; inhibition, % at 10 µM; S. cerevisiae AD/CaMDR1, Nile Red efflux; in the data active = inhibition above about 26%;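 also: higher means more Nile Red retained so more efflux inhibition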
CaCdr2 efflux inh – inhibitors of Candida albicans Cdr2 efflux pump, confirmation, S. cerevisiae AD/CaCDR2, flow cytometry, cherry pick 1, singleplex. 1,700 tested, 4% active. Nile Red retention. shares compounds with Efflux pump inh. Nile Red retention ratio vs DMSO, % at 10 µM; in the data active = Nile Red retention ratio vs DMSO above about 190%;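 also: higher ratio means more blocking of Cdr2 efflux of the dye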
CaCdr1 efflux inh – inhibitors of Candida albicans Cdr1 efflux pump, confirmation, S. cerevisiae AD/CaCDR1, flow cytometry, cherry pick 1, singleplex. shares compounds with Efflux pump inh. AID 588522, 2011. Nile Red efflux. inhibition, % at 10 µM. 1,700 tested, 1% active;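 active = inhibition above the screen-wide mean plus twice its standard deviation, cut at about 32% in these data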
Of the large screens only hits and unclear results are named; the others gave an inactive call (follow-up assays come after a bar, where shown).

O=C(COc1ccc(Cl)cc1Cl)NN1C(=O)/C(=C\c2ccc(Cl)cc2)SC1=S	none | Cmpd fluor yeast inactive | CaMdr1 efflux inh inactive | CaCdr2 efflux inh inactive | CaCdr1 efflux inh inactive
CC(C)c1ccc(C(=O)NC(=S)Nc2ccc3[nH]c(=O)[nH]c3c2)cc1	none | Cmpd fluor yeast inactive | CaMdr1 efflux inh inactive | CaCdr2 efflux inh inactive | CaCdr1 efflux inh inactive
CCc1nnc(NS(=O)(=O)c2ccc(NC(=S)NC(=O)/C=C/c3ccccc3)cc2)s1	Efflux pump inh 5.8 (no result: TAG inh) | Cmpd fluor yeast inactive | CaMdr1 efflux inh inactive | CaCdr2 efflux inh inactive | CaCdr1 efflux inh inactive
CCC[C@H]1[C@@H](NCc2cccs2)CC[C@@]23CCCN2C(=O)CCC[C@@H]13	none (no result: Efflux pump inh, TAG inh, MT1-MMP act inh)
NC1=NC[C@H](Cc2ccc(O)cc2)N1CCc1cc(C(F)(F)F)cc(C(F)(F)F)c1	none | Cmpd fluor yeast inactive | CaMdr1 efflux inh inactive | CaCdr2 efflux inh inactive | CaCdr1 efflux inh inactive
Cc1cc(C(=O)NNC(=O)c2ccc(Cl)cc2)c2ccccc2n1	none
COc1cccc(NC(=O)CSc2nnc(Cc3cccs3)n2-c2ccc(C)cc2)c1	none (no result: TAG inh) | Cmpd fluor yeast inactive | CaMdr1 efflux inh inactive | CaCdr2 efflux inh inactive | CaCdr1 efflux inh inactive
COc1ccc(NC(=O)CSc2nnc(Cc3cccs3)n2-c2ccc(C)cc2)cc1	none (no result: TAG inh, HGIII-sPLA2 inh) | Cmpd fluor yeast inactive | CaMdr1 efflux inh inactive | CaCdr2 efflux inh inactive | CaCdr1 efflux inh inactive
CCC(=O)N(Cc1ccc(C)cc1)Cc1cc2cc3c(cc2[nH]c1=O)OCO3	Efflux pump inh 11 (no result: TAG inh) | Cmpd fluor yeast inactive | CaMdr1 efflux inh inactive | CaCdr2 efflux inh inactive | CaCdr1 efflux inh inactive
COCCNC(=S)N1CCc2cc(OC)c(OC)cc2C1COc1ccc(C(C)C)cc1 (configuration not stated)	Efflux pump inh 6.8 (no result: TAG inh) | Cmpd fluor yeast inactive | CaMdr1 efflux inh inactive | CaCdr2 efflux inh inactive | CaCdr1 efflux inh inactive
COc1cccc(/C=C/C(=O)N2CC(C)OC(C)C2)c1OC (configuration not stated)	Efflux pump inh 1.7 (no result: TAG inh) | Cmpd fluor yeast inactive | CaMdr1 efflux inh inactive | CaCdr2 efflux inh inactive | CaCdr1 efflux inh inactive
Cc1ccc(C(C)C)cc1OCC(=O)Nc1nnc(C2CC2)s1	none | Cmpd fluor yeast inactive | CaMdr1 efflux inh inactive | CaCdr2 efflux inh inactive | CaCdr1 efflux inh inactive
CCCCNC(=O)c1ccc(Cn2c(=S)[nH]c3c([nH]c4ccc(OC)cc43)c2=O)cc1	Efflux pump inh 8.2 | Cmpd fluor yeast inactive | CaMdr1 efflux inh inactive | CaCdr2 efflux inh inactive | CaCdr1 efflux inh inactive
COc1ccccc1CC(=O)NC(=O)c1ccccc1O	Efflux pump inh 3.0 (no result: TAG inh) | Cmpd fluor yeast inactive | CaMdr1 efflux inh inactive | CaCdr2 efflux inh inactive | CaCdr1 efflux inh inactive
COc1ccc(S(=O)(=O)N2CCOC2CNC(=O)C(=O)NCc2ccccc2Cl)cc1 (configuration not stated)	none | Cmpd fluor yeast inactive | CaMdr1 efflux inh inactive | CaCdr2 efflux inh inactive | CaCdr1 efflux inh inactive
O=C(NC1CCCC1)C(c1ccc(F)cc1)N1CCC(O)(c2ccc(Cl)cc2)CC1 (configuration not stated)	none (no result: Efflux pump inh, TAG inh)
O=C1CCc2ccccc2N1	none
S=C(Nc1cccc(Cl)c1)N(CCCN1CCCC1)Cc1cccn1Cc1ccc(Cl)cc1	none
O=C(Nc1ccc(CN2CCOCC2)cc1)c1ccc(Br)o1	Efflux pump inh 1.7 (no result: TAG inh, MT1-MMP act inh) | Cmpd fluor yeast inactive | CaMdr1 efflux inh inactive | CaCdr2 efflux inh inactive | CaCdr1 efflux inh inactive
CN1/C(=C\C(=O)C(F)F)C(C)(C)c2ccccc21	none (no result: TAG inh)
CCCCCCCCn1ccc(=N)cc1	Efflux pump inh 0.8 | Cmpd fluor yeast inactive | CaMdr1 efflux inh inactive | CaCdr2 efflux inh inactive | CaCdr1 efflux inh inactive
CCOc1ccc(CCNC(=O)c2cc3sccc3n2Cc2ccccc2)cc1OCC	none (no result: Efflux pump inh, TAG inh, MT1-MMP act inh)
C=Cc1ccc(C2=CC(=O)C[C@H](c3ccc(OC)cc3)C2)cc1	none
O=C(NNC(=O)c1cccs1)c1ccc(S(=O)(=O)N2CCCCC2)cc1	Efflux pump inh 11 (no result: TAG inh) | Cmpd fluor yeast inactive | CaMdr1 efflux inh inactive | CaCdr2 efflux inh inactive | CaCdr1 efflux inh inactive
COc1ccc(C2C(C#N)=C(N)N(c3ccccc3C#N)C3=C2C(=O)CCC3)cc1CN1CCCC1 (configuration not stated)	Efflux pump inh 9.6 (no result: TAG inh) | Cmpd fluor yeast inactive | CaMdr1 efflux inh inactive | CaCdr2 efflux inh inactive | CaCdr1 efflux inh inactive
O=C(CN1C(=O)c2ccccc2S1(=O)=O)Nc1ccon1	Efflux pump inh 1.1 | Cmpd fluor yeast inactive | CaMdr1 efflux inh inactive | CaCdr2 efflux inh inactive | CaCdr1 efflux inh inactive
CN(C)CCCN(C(=O)CCc1ccccc1)c1nc2ccc(F)cc2s1	none (no result: TAG inh)
O=C(CCC(=O)N1CCc2ccccc2C1)NCCc1ccc(Cl)cc1	none
COc1ccccc1CNC(=O)C(=O)NCC1OCCN1S(=O)(=O)c1ccc(Br)cc1 (configuration not stated)	none | Cmpd fluor yeast inactive | CaMdr1 efflux inh inactive | CaCdr2 efflux inh inactive | CaCdr1 efflux inh inactive
NS(=O)(=O)c1ccc(NC(=O)CSc2nnc(Cc3cccs3)n2-c2ccccc2)cc1	none (no result: TAG inh) | Cmpd fluor yeast inactive | CaMdr1 efflux inh inactive | CaCdr2 efflux inh inactive | CaCdr1 efflux inh inactive
COc1ccc(-c2[nH]c(-c3ccc4c(c3)OCO4)nc2-c2ccccc2)cc1	Efflux pump inh 0.3 | Cmpd fluor yeast inactive | CaMdr1 efflux inh inactive | CaCdr2 efflux inh inactive | CaCdr1 efflux inh inactive
O=C(COc1ccc(Br)cc1)Nc1nnc(C2CC2)s1	none | Cmpd fluor yeast inactive | CaMdr1 efflux inh inactive | CaCdr2 efflux inh inactive | CaCdr1 efflux inh inactive
CC(C)Cn1c(N)c(C(=O)CSc2ncnc3sc4c(c23)CCCC4)c(=O)n(C)c1=O	none
COc1ccc(OC)c(NC(=O)NNC(=O)c2cc3occc3[nH]2)c1	Efflux pump inh 1.2 (no result: TAG inh) | Cmpd fluor yeast inactive | CaMdr1 efflux inh inactive | CaCdr2 efflux inh inactive | CaCdr1 efflux inh inactive
O=C(N/N=C/c1ccccc1Cl)c1ccncc1	none (no result: TAG inh)
Cn1c(-c2ccccc2)cnc1SCC(=O)N1CCCc2ccccc21	Efflux pump inh 15.2 (no result: TAG inh) | Cmpd fluor yeast inactive | CaMdr1 efflux inh inactive | CaCdr2 efflux inh inactive | CaCdr1 efflux inh inactive
Cc1cccc(NC(=O)c2cc3cc([N+](=O)[O-])ccc3s2)n1	Efflux pump inh 1.1 | Cmpd fluor yeast inactive | CaMdr1 efflux inh inactive | CaCdr2 efflux inh inactive | CaCdr1 efflux inh inactive
